This passage reports IC50, inhibition and Activity results from ChEMBL document CHEMBL3351279, “Topoisomerase II inhibitors from the roots of Stellera chamaejasme L” (Bioorg Med Chem, 2014).

SMILES strings stand for the structures. Activity calls are given as the source filed them. The rule behind the calls is not given here.

Test [1] has as its system A549. As to the kind of experiment: Cytotoxicity against human A549 cells after 72 hrs by SRB assay. It is filed as functional, cell-based. Particulars: A549, 72 h. The gist of the method:
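A549 cells grown in F12 with 10% heat-inactivated FBS (37°C, 5% CO2), seeded overnight, then exposed 72 h. Fixed in cold 10% TCA for 1 h at 4°C, stained with 4 mg/mL SRB in 1% acetic acid for 15 min, solubilized in 10 mM Tris-HCl, read at A560. Inhibition = [1 − A560treated/A560control]×100%; IC50 by Logit method, at least three independent tests.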

In test [2] the target is T1, DNA topoisomerase 1 (Homo sapiens) (UniProt P11387).
T1 sequence (whole entry): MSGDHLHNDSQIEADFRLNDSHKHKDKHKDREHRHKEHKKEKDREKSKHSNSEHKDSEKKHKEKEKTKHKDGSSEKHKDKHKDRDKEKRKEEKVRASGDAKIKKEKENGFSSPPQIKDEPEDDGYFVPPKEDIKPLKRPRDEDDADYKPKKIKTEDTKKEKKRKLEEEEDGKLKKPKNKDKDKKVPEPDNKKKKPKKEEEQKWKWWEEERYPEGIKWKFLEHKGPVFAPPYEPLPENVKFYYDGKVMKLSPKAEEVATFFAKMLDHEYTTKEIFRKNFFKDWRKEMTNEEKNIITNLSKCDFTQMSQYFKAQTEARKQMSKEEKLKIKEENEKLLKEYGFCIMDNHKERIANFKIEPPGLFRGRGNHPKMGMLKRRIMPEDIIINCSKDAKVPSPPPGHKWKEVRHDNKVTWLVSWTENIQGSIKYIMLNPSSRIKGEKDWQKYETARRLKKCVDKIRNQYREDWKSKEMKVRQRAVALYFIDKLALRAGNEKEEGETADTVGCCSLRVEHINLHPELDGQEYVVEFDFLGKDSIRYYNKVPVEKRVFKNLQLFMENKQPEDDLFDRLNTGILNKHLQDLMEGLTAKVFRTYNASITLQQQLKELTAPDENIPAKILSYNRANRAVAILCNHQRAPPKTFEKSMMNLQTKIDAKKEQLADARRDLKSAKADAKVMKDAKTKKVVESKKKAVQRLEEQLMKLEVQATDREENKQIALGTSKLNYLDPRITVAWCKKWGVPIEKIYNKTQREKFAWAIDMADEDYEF
As to the kind of experiment: Inhibition of DNA topoisomerase-1 (unknown origin) assessed as inhibition of supercoiled pBR322 relaxation up to 100 uM after 15 mins by gel electrophoresis. The procedure, abridged: (§1)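 Supercoiled pBR322 relaxation with compounds at 100 µM. Topo I: 12.5 µg/mL DNA, 0.01 unit/µL enzyme, no ATP. Topo IIα: 6.67 µg/mL DNA, 0.0467 units/µL enzyme, 1 mM ATP. 37°C for 15 min, SDS stop, 1% agarose/TAE gel at 4 V/cm for 1 h, ethidium bromide stain.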

Test [3] deals with DNA topoisomerase 2-alpha (Homo sapiens) (UniProt P11388). Nature of the test: Inhibition of DNA topoisomerase-2 (unknown origin) assessed as inhibition of kDNA decatenation at 100 uM after 15 mins by agarose gel electrophoresis.
The target is the same in test [4]. As to the kind of experiment: Inhibition of DNA topoisomerase-2 (unknown origin) assessed as inhibition of supercoiled pBR322 relaxation at 100 uM after 15 mins by gel electrophoresis. The gist of the method:
as §1

Test [5] has as its system A549. As to the kind of experiment: Induction of apoptosis in human A549 cells assessed as early apoptotic cells at 30 nM after 48 hrs by Annexin V/propidium iodide staining-based flow cytometry (reference value: 5.75%). In kind it is functional. The procedure, abridged: (§2)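 After 48 h exposure, A549 cells resuspended in cold binding buffer with Annexin-V-FITC and PI, kept 10 min at room temperature in the dark, then analyzed on a FACSCalibur. Annexin-V+/PI− cells counted as early apoptotic.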
In general terms: In flow cytometry, cells or beads pass a laser one at a time.

The subject of test [6] is A549. Nature of the test: Induction of apoptosis in human A549 cells assessed as early apoptotic cells at 10 nM after 48 hrs by Annexin V/propidium iodide staining-based flow cytometry (reference value: 5.75%). In kind it is functional. The gist of the method:
as §2

Test [7] relates to A549. Nature of the test: Cell cycle arrest in human A549 cells assessed as accumulation at G2/M phase at 10 to 300 nM after 24 hrs by propidium iodide staining-based flow cytometry. In kind it is functional.
Test [8] relates to A549. As to the kind of experiment: Cell cycle arrest in human A549 cells assessed as accumulation at G2 phase at 300 nM after 24 hrs by propidium iodide staining-based flow cytometry (reference value: 18%). In kind it is functional.

Chain of DNA topoisomerase 2-alpha (Homo sapiens) (P11388 whole entry): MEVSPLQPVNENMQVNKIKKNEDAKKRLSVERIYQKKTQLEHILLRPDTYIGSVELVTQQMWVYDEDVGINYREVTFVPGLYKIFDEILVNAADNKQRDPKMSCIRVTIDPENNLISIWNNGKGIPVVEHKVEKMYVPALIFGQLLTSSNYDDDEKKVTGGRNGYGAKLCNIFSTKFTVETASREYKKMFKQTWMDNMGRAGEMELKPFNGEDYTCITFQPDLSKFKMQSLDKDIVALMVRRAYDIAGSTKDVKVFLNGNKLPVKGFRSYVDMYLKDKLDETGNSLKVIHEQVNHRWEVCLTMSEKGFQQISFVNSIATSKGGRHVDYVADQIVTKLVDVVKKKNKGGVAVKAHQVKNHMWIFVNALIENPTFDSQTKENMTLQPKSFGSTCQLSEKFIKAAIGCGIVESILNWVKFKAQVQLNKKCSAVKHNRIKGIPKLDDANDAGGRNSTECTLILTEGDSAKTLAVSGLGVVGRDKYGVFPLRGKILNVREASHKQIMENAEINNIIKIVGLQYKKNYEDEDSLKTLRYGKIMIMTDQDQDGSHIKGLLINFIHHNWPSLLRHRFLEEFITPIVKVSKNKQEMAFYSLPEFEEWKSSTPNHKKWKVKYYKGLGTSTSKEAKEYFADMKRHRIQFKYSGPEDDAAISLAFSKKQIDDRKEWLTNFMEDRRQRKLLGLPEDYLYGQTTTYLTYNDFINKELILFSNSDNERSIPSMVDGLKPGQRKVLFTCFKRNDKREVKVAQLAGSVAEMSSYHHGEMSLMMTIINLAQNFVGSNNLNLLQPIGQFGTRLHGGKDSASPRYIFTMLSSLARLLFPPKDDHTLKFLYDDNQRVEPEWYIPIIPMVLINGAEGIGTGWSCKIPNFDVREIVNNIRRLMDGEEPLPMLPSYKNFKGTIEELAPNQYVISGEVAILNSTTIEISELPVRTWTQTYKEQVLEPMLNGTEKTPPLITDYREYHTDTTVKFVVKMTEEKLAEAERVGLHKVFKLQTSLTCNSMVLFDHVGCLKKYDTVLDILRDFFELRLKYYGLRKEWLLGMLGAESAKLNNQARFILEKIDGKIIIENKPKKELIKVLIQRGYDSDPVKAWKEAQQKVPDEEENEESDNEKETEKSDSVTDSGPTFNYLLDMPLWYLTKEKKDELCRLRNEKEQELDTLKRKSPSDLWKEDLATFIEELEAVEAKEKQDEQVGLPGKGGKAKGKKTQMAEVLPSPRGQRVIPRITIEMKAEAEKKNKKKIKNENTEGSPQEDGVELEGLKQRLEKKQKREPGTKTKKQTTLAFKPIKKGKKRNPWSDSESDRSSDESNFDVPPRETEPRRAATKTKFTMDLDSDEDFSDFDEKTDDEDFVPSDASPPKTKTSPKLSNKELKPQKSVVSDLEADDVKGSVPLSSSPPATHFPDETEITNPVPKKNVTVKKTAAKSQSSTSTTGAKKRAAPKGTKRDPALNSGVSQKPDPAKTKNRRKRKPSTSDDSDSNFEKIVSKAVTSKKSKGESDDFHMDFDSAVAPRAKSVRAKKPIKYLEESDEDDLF

For the compound `C=C(C)[C@]12C[C@@H](C)[C@@]34O[C@](CCCCCCCCC)(O[C@@H]1[C@@H]3[C@@H]1O[C@]1(CO)[C@@H](O)[C@]1(O)C(=O)C(C)=C[C@H]14)O2` [SIMPLEXIN], in the test on A549 [1], it took 0.3 nM to reach half-maximal inhibition (IC50).
With `C=C(C)[C@@]1(O)[C@H](OC(=O)/C=C/C=C/CCCCCCCC)[C@@H]2[C@@H]3O[C@]3(CO)[C@@H](O)[C@]3(O)C(=O)C(C)=C[C@H]3[C@@]2(O)[C@H](C)[C@H]1OC(C)=O`, the inhibition entry in test [2] was “inactive”. The inhibition entry in test [3] and in test [4] was “Active” throughout. This compound showed an IC50 with A549 [1] of 24 nM.
In turn, `C[C@H]1CC=C2[C@H]1C[C@]1(O)C(=O)C[C@@]2(C)C1(C)CO` (stereo not given in full) registered a concentration for half-maximal inhibition (IC50) in the test with A549 [1] of 1950 nM. That is a single-digit micromolar value.
In turn, `C=C(C)[C@@]12O[C@@]3(/C=C/C=C/CCCCCCCCC)O[C@@H]1[C@@H]1[C@@H]4O[C@]4(CO)[C@@H](O)[C@]4(O)C(=O)C(C)=C[C@H]4[C@@]1(O3)[C@H](C)[C@H]2OC(C)=O` had a half-inhibitory concentration (IC50) in the test with A549 [1] of 0.4 nM.
Consider `COc1cc([C@H]2OC[C@@H]3Cc4cc(OC)c(O)cc4C[C@@H]32)ccc1O`, for which the inhibition entry in test [2] is “inactive”. Moreover, the inhibition entry in test [3] and in test [4] was “Active” in each case. This compound had a concentration for half-maximal inhibition (IC50) with A549 [1] of 1530 nM.
As for `C=C(C)[C@]1(OC(=O)/C=C\C=C\CCCCCCCCC)C[C@@H](C)[C@@]2(O)[C@H]([C@H]1O)[C@@H]1O[C@]1(CO)[C@@H](O)[C@]1(O)C(=O)C(C)=C[C@H]12`, the inhibition entry in test [2] is “inactive”. Further, the Activity is listed as 19.94% in the test with A549 [5], 17.57% in the test with A549 [6] and greater than 50% in the test with A549 [8]. For the same compound, the inhibition result in test [3] and in test [4] was “Active” in each case. Besides, in the test with A549 [7], the result was Active. The compound also registered a 50% inhibitory concentration (IC50) in the test with A549 [1] of 2.7 nM.
Turning to `COc1cc(C[C@H]2COC(=O)[C@@H]2Cc2ccc3c(c2)OCO3)ccc1O`, the 50% inhibitory concentration (IC50) with A549 [1] was found to be 273 nM. That is a sub-micromolar value.
Consider `C=C(C)[C@]12C[C@@H](C)[C@@]34O[C@](/C=C/C=C/CCCCCCCCC)(O[C@@H]1[C@@H]3[C@@H]1O[C@]1(CO)[C@@H](O)[C@]1(O)C(=O)C(C)=C[C@H]14)O2`, for which the inhibition entry in test [2] was “inactive”. For the same compound, the inhibition entry in test [3] and in test [4] was “Active” throughout. The compound also came in with an IC50 with A549 [1] of 0.7 nM.
In the case of `COc1cc([C@@H]2c3cc4c(cc3[C@@H](O[C@@H]3O[C@@H]5CO[C@@H](C)O[C@H]5[C@H](O)[C@H]3O)[C@H]3COC(=O)[C@H]23)OCO4)cc(OC)c1O`, the inhibition entry in test [4] was “Active”.

By IC50 is commonly meant the concentration needed to halve the response being measured. Low readings indicate greater potency, high ones weaker potency.
